Laboratory results as given in publication PMC7993274 (Clinical and Translational Science, 2020).

Assay: Treatment-emergent adverse events, SAD period
Format: in vivo, human
In short: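 Double-blind, placebo-controlled study in healthy men and nonchildbearing women aged 18–55 y. The SAD period gave one fasted oral dose; the MAD period gave fed dosing q.d. for 10 days, plus a separate b.i.d. cohort. TEAEs, serious AEs and discontinuation AEs were monitored ≥28 days after the last dose. Vital signs, physical exam, 12-lead ECG, hematology, clinical chemistry and urinalysis were also recorded. Data summarized descriptively.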

Cn1cc(-c2cn3nccc3c(-c3cnn([C@]4(CC#N)C[C@@H](C#N)C4)c3)n2)cn1 [PF‐06826647]
AEs (SAD 3 mg (n = 6)): 0 n | AEs leading to study drug dose reduction or interruption (SAD 3 mg (n = 6)): 0 n | Participants with AEs (SAD 3 mg (n = 6)): 0 n (%) | Participants with TEAEs: Alanine aminotransferase increased (SAD 3 mg (n = 6)): 0 n (%) | Participants with TEAEs: Aspartate aminotransferase increased (SAD 3 mg (n = 6)): 0 n (%) | Participants with TEAEs: Edema (SAD 3 mg (n = 6)): 0 n (%) | Participants with TEAEs: Face edema (SAD 3 mg (n = 6)): 0 n (%) | Participants with TEAEs: Gastrointestinal disorders (SOC) (SAD 3 mg (n = 6)): 0 n (%) | Participants with TEAEs: General disorders and administration site conditions (SOC) (SAD 3 mg (n = 6)): 0 n (%) | Participants with TEAEs: Headache (SAD 3 mg (n = 6)): 0 n (%) | Participants with TEAEs: Injury, poisoning, and procedural complications (SOC) (SAD 3 mg (n = 6)): 0 n (%) | Participants with TEAEs: Investigations (SOC) (SAD 3 mg (n = 6)): 0 n (%) | Participants with TEAEs: Nausea (SAD 3 mg (n = 6)): 0 n (%) | Participants with TEAEs: Nervous system disorders (SOC) (SAD 3 mg (n = 6)): 0 n (%) | Participants with TEAEs: Periorbital hematoma (SAD 3 mg (n = 6)): 0 n (%) | Participants with TEAEs: Periorbital hemorrhage (SAD 3 mg (n = 6)): 0 n (%) | Participants with TEAEs: Peripheral swelling (SAD 3 mg (n = 6)): 0 n (%) | Participants with TEAEs: Pruritus (SAD 3 mg (n = 6)): 0 n (%) | Participants with TEAEs: Rash (SAD 3 mg (n = 6)): 0 n (%) | Participants with TEAEs: Skin and subcutaneous tissue disorders (SOC) (SAD 3 mg (n = 6)): 0 n (%) | Participants with TEAEs: Urticaria (SAD 3 mg (n = 6)): 0 n (%) | SAEs (SAD 3 mg (n = 6)): 0 n | Severe AEs (SAD 3 mg (n = 6)): 0 n | AEs (SAD 10 mg (n = 6)): 0 n | AEs leading to study drug dose reduction or interruption (SAD 10 mg (n = 6)): 0 n | Participants with AEs (SAD 10 mg (n = 6)): 0 n (%) | Participants with TEAEs: Alanine aminotransferase increased (SAD 10 mg (n = 6)): 0 n (%) | Participants with TEAEs: Aspartate aminotransferase increased (SAD 10 mg (n = 6)): 0 n (%) | Participants with TEAEs: Edema (SAD 10 mg (n = 6)): 0 n (%) | Participants with TEAEs: Face edema (SAD 10 mg (n = 6)): 0 n (%) | Participants with TEAEs: Gastrointestinal disorders (SOC) (SAD 10 mg (n = 6)): 0 n (%) | Participants with TEAEs: General disorders and administration site conditions (SOC) (SAD 10 mg (n = 6)): 0 n (%) | Participants with TEAEs: Headache (SAD 10 mg (n = 6)): 0 n (%) | Participants with TEAEs: Injury, poisoning, and procedural complications (SOC) (SAD 10 mg (n = 6)): 0 n (%) | Participants with TEAEs: Investigations (SOC) (SAD 10 mg (n = 6)): 0 n (%) | Participants with TEAEs: Nausea (SAD 10 mg (n = 6)): 0 n (%) | Participants with TEAEs: Nervous system disorders (SOC) (SAD 10 mg (n = 6)): 0 n (%) | Participants with TEAEs: Periorbital hematoma (SAD 10 mg (n = 6)): 0 n (%) | Participants with TEAEs: Periorbital hemorrhage (SAD 10 mg (n = 6)): 0 n (%) | Participants with TEAEs: Peripheral swelling (SAD 10 mg (n = 6)): 0 n (%) | Participants with TEAEs: Pruritus (SAD 10 mg (n = 6)): 0 n (%) | Participants with TEAEs: Rash (SAD 10 mg (n = 6)): 0 n (%) | Participants with TEAEs: Skin and subcutaneous tissue disorders (SOC) (SAD 10 mg (n = 6)): 0 n (%) | Participants with TEAEs: Urticaria (SAD 10 mg (n = 6)): 0 n (%) | SAEs (SAD 10 mg (n = 6)): 0 n | Severe AEs (SAD 10 mg (n = 6)): 0 n | AEs (SAD 30 mg (n = 8)): 0 n | AEs leading to study drug dose reduction or interruption (SAD 30 mg (n = 8)): 0 n | Participants with AEs (SAD 30 mg (n = 8)): 0 n (%) | Participants with TEAEs: Alanine aminotransferase increased (SAD 30 mg (n = 8)): 0 n (%) | Participants with TEAEs: Aspartate aminotransferase increased (SAD 30 mg (n = 8)): 0 n (%) | Participants with TEAEs: Edema (SAD 30 mg (n = 8)): 0 n (%) | Participants with TEAEs: Face edema (SAD 30 mg (n = 8)): 0 n (%) | Participants with TEAEs: Gastrointestinal disorders (SOC) (SAD 30 mg (n = 8)): 0 n (%) | Participants with TEAEs: General disorders and administration site conditions (SOC) (SAD 30 mg (n = 8)): 0 n (%) | Participants with TEAEs: Headache (SAD 30 mg (n = 8)): 0 n (%) | Participants with TEAEs: Injury, poisoning, and procedural complications (SOC) (SAD 30 mg (n = 8)): 0 n (%) | Participants with TEAEs: Investigations (SOC) (SAD 30 mg (n = 8)): 0 n (%) | Participants with TEAEs: Nausea (SAD 30 mg (n = 8)): 0 n (%) | Participants with TEAEs: Nervous system disorders (SOC) (SAD 30 mg (n = 8)): 0 n (%) | Participants with TEAEs: Periorbital hematoma (SAD 30 mg (n = 8)): 0 n (%) | Participants with TEAEs: Periorbital hemorrhage (SAD 30 mg (n = 8)): 0 n (%) | Participants with TEAEs: Peripheral swelling (SAD 30 mg (n = 8)): 0 n (%) | Participants with TEAEs: Pruritus (SAD 30 mg (n = 8)): 0 n (%) | Participants with TEAEs: Rash (SAD 30 mg (n = 8)): 0 n (%) | Participants with TEAEs: Skin and subcutaneous tissue disorders (SOC) (SAD 30 mg (n = 8)): 0 n (%) | Participants with TEAEs: Urticaria (SAD 30 mg (n = 8)): 0 n (%) | SAEs (SAD 30 mg (n = 8)): 0 n | Severe AEs (SAD 30 mg (n = 8)): 0 n | AEs (SAD 100 mg (n = 7)): 9 n | AEs leading to study drug dose reduction or interruption (SAD 100 mg (n = 7)): 0 n | Participants with AEs (SAD 100 mg (n = 7)): 1 (14.3) n (%) | Participants with TEAEs: Alanine aminotransferase increased (SAD 100 mg (n = 7)): 0 n (%) | Participants with TEAEs: Aspartate aminotransferase increased (SAD 100 mg (n = 7)): 0 n (%) | Participants with TEAEs: Edema (SAD 100 mg (n = 7)): 1 (14.3) n (%) | Participants with TEAEs: Face edema (SAD 100 mg (n = 7)): 1 (14.3) n (%) | Participants with TEAEs: Gastrointestinal disorders (SOC) (SAD 100 mg (n = 7)): 1 (14.3) n (%) | Participants with TEAEs: General disorders and administration site conditions (SOC) (SAD 100 mg (n = 7)): 1 (14.3) n (%) | Participants with TEAEs: Headache (SAD 100 mg (n = 7)): 1 (14.3) n (%) | Participants with TEAEs: Injury, poisoning, and procedural complications (SOC) (SAD 100 mg (n = 7)): 1 (14.3) n (%) | Participants with TEAEs: Investigations (SOC) (SAD 100 mg (n = 7)): 0 n (%) | Participants with TEAEs: Nausea (SAD 100 mg (n = 7)): 1 (14.3) n (%) | Participants with TEAEs: Nervous system disorders (SOC) (SAD 100 mg (n = 7)): 1 (14.3) n (%) | Participants with TEAEs: Periorbital hematoma (SAD 100 mg (n = 7)): 1 (14.3) n (%) | Participants with TEAEs: Periorbital hemorrhage (SAD 100 mg (n = 7)): 1 (14.3) n (%) | Participants with TEAEs: Peripheral swelling (SAD 100 mg (n = 7)): 0 n (%) | Participants with TEAEs: Pruritus (SAD 100 mg (n = 7)): 1 (14.3) n (%) | Participants with TEAEs: Rash (SAD 100 mg (n = 7)): 1 (14.3) n (%) | Participants with TEAEs: Skin and subcutaneous tissue disorders (SOC) (SAD 100 mg (n = 7)): 1 (14.3) n (%) | Participants with TEAEs: Urticaria (SAD 100 mg (n = 7)): 1 (14.3) n (%) | SAEs (SAD 100 mg (n = 7)): 0 n | Severe AEs (SAD 100 mg (n = 7)): 0 n | AEs (SAD 400 mg (n = 8)): 0 n | AEs leading to study drug dose reduction or interruption (SAD 400 mg (n = 8)): 0 n | Participants with AEs (SAD 400 mg (n = 8)): 0 n (%) | Participants with TEAEs: Alanine aminotransferase increased (SAD 400 mg (n = 8)): 0 n (%) | Participants with TEAEs: Aspartate aminotransferase increased (SAD 400 mg (n = 8)): 0 n (%) | Participants with TEAEs: Edema (SAD 400 mg (n = 8)): 0 n (%) | Participants with TEAEs: Face edema (SAD 400 mg (n = 8)): 0 n (%) | Participants with TEAEs: Gastrointestinal disorders (SOC) (SAD 400 mg (n = 8)): 0 n (%) | Participants with TEAEs: General disorders and administration site conditions (SOC) (SAD 400 mg (n = 8)): 0 n (%) | Participants with TEAEs: Headache (SAD 400 mg (n = 8)): 0 n (%) | Participants with TEAEs: Injury, poisoning, and procedural complications (SOC) (SAD 400 mg (n = 8)): 0 n (%) | Participants with TEAEs: Investigations (SOC) (SAD 400 mg (n = 8)): 0 n (%) | Participants with TEAEs: Nausea (SAD 400 mg (n = 8)): 0 n (%) | Participants with TEAEs: Nervous system disorders (SOC) (SAD 400 mg (n = 8)): 0 n (%) | Participants with TEAEs: Periorbital hematoma (SAD 400 mg (n = 8)): 0 n (%) | Participants with TEAEs: Periorbital hemorrhage (SAD 400 mg (n = 8)): 0 n (%) | Participants with TEAEs: Peripheral swelling (SAD 400 mg (n = 8)): 0 n (%) | Participants with TEAEs: Pruritus (SAD 400 mg (n = 8)): 0 n (%) | Participants with TEAEs: Rash (SAD 400 mg (n = 8)): 0 n (%) | Participants with TEAEs: Skin and subcutaneous tissue disorders (SOC) (SAD 400 mg (n = 8)): 0 n (%) | Participants with TEAEs: Urticaria (SAD 400 mg (n = 8)): 0 n (%) | SAEs (SAD 400 mg (n = 8)): 0 n | Severe AEs (SAD 400 mg (n = 8)): 0 n | AEs (SAD 1,600 mg (n = 6)): 3 n | AEs leading to study drug dose reduction or interruption (SAD 1,600 mg (n = 6)): 0 n | Participants with AEs (SAD 1,600 mg (n = 6)): 2 (33.3) n (%) | Participants with TEAEs: Alanine aminotransferase increased (SAD 1,600 mg (n = 6)): 1 (16.7) n (%) | Participants with TEAEs: Aspartate aminotransferase increased (SAD 1,600 mg (n = 6)): 1 (16.7) n (%) | Participants with TEAEs: Edema (SAD 1,600 mg (n = 6)): 0 n (%) | Participants with TEAEs: Face edema (SAD 1,600 mg (n = 6)): 0 n (%) | Participants with TEAEs: Gastrointestinal disorders (SOC) (SAD 1,600 mg (n = 6)): 0 n (%) | Participants with TEAEs: General disorders and administration site conditions (SOC) (SAD 1,600 mg (n = 6)): 1 (16.7) n (%) | Participants with TEAEs: Headache (SAD 1,600 mg (n = 6)): 0 n (%) | Participants with TEAEs: Injury, poisoning, and procedural complications (SOC) (SAD 1,600 mg (n = 6)): 0 n (%) | Participants with TEAEs: Investigations (SOC) (SAD 1,600 mg (n = 6)): 1 (16.7) n (%) | Participants with TEAEs: Nausea (SAD 1,600 mg (n = 6)): 0 n (%) | Participants with TEAEs: Nervous system disorders (SOC) (SAD 1,600 mg (n = 6)): 0 n (%) | Participants with TEAEs: Periorbital hematoma (SAD 1,600 mg (n = 6)): 0 n (%) | Participants with TEAEs: Periorbital hemorrhage (SAD 1,600 mg (n = 6)): 0 n (%) | Participants with TEAEs: Peripheral swelling (SAD 1,600 mg (n = 6)): 1 (16.7) n (%) | Participants with TEAEs: Pruritus (SAD 1,600 mg (n = 6)): 0 n (%) | Participants with TEAEs: Rash (SAD 1,600 mg (n = 6)): 0 n (%) | Participants with TEAEs: Skin and subcutaneous tissue disorders (SOC) (SAD 1,600 mg (n = 6)): 0 n (%) | Participants with TEAEs: Urticaria (SAD 1,600 mg (n = 6)): 0 n (%) | SAEs (SAD 1,600 mg (n = 6)): 0 n | Severe AEs (SAD 1,600 mg (n = 6)): 0 n
